Assay results taken from ChEMBL document CHEMBL1157027, “The identification of 8,9-dimethoxy-5-(2-aminoalkoxy-pyridin-3-yl)-benzo[c][2,7]naphthyridin-4-ylamines as potent inhibitors of 3-phosphoinositide-dependent kinase-1 (PDK-1)” (Eur J Med Chem, 2010).

Legend:
[1] = target: RAC-alpha serine/threonine-protein kinase (Homo sapiens, UniProt P31749); assay: Inhibition of AKT
[2] = Inhibition of PKA
Procedure, shortened: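 PKA activity was measured with the Z'-LYTE kinase assay, run per the manufacturer's protocol at 100 uM ATP. IC50 values are given in nM.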

[3] = target: Ribosomal protein S6 kinase beta-1 (Homo sapiens, UniProt P23443); assay: Inhibition of p70S6K
[4] = target: T1, 3-phosphoinositide-dependent protein kinase 1 (Homo sapiens, UniProt O15530); assay: Inhibition of human GST-tagged-PDK1 expressed in HEK293 cells; type: cell-based
T1 sequence (O15530 whole entry): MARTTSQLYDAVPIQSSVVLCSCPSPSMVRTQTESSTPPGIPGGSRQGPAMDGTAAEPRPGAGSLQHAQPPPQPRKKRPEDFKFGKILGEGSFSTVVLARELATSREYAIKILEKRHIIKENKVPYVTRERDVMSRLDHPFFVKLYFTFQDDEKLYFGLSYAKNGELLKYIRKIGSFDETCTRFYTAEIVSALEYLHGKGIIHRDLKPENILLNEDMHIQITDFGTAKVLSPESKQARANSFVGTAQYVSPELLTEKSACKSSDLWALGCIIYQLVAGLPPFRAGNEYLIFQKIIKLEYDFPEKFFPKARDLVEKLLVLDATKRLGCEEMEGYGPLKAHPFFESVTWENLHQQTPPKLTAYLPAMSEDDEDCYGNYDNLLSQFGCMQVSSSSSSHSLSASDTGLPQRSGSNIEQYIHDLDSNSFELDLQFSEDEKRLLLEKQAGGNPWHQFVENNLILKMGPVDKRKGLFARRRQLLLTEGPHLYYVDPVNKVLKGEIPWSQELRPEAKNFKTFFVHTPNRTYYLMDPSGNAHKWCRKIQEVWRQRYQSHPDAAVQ

Ribosomal protein S6 kinase beta-1, sequence (P23443 whole entry): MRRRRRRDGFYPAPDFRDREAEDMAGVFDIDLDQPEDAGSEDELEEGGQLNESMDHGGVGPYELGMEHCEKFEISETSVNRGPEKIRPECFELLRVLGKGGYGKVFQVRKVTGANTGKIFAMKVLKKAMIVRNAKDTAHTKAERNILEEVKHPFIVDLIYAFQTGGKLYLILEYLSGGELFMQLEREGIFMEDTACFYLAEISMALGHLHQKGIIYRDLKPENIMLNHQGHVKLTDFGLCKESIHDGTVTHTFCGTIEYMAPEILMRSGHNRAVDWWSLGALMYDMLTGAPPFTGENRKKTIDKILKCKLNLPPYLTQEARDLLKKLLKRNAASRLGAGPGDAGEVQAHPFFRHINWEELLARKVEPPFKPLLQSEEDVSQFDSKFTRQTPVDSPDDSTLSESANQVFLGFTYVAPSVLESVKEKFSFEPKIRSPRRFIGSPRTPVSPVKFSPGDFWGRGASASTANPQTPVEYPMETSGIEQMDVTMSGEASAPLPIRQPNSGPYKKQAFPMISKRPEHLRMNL
RAC-alpha serine/threonine-protein kinase, sequence (P31749 whole entry): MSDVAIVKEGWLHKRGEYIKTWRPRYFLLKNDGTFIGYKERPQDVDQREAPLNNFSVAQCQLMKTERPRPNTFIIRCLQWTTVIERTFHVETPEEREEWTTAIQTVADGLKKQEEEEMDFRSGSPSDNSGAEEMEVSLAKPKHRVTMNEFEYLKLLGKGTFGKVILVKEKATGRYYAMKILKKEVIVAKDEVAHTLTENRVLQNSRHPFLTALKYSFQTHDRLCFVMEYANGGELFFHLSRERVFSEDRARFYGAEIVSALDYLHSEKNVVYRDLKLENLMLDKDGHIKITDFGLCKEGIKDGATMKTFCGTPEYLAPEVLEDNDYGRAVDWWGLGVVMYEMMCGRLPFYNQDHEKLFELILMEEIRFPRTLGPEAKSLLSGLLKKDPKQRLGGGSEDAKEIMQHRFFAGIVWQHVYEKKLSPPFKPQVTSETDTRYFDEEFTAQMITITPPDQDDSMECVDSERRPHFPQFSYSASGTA

Row | SMILES | IC50 [1] | IC50 [2] | IC50 [3] | IC50 [4]
1 | COc1cc2ncc3c(N)nc(-c4cncc(OC[C@H](N)Cc5ccccc5)c4)cc3c2cc1OC | 259 nM | < 31 nM |  | 
2 | CC[C@H](N)COc1cncc(-c2cc3c(cnc4cc(OC)c(OC)cc43)c(N)n2)c1 | 422 nM | 59 nM | 216 nM | 
3 | COc1cc2ncc3c(N)nc(-c4cncc(OC[C@H](C)N)c4)cc3c2cc1OC |  | 123 nM |  | 
4 | COc1cc2ncc3c(N)nc(-c4cncc(OC[C@@H](N)Cc5c[nH]c6ccccc56)c4)cc3c2cc1OC | 302 nM | 54 nM | 77 nM | 
5 | COc1cc2ncc3c(N)nc(-c4cncc(OC[C@H](N)Cc5cccc(C(F)(F)F)c5)c4)cc3c2cc1OC |  | 142 nM |  | 
6 | COc1cc2ncc3c(N)nc(-c4cncc(OC[C@@H](N)Cc5ccc(F)cc5)c4)cc3c2cc1OC | 183 nM | 32 nM | 21 nM | 
7 | COc1cc2ncc3c(N)nc(-c4cncc(OC[C@@H](N)Cc5ccc(Cl)c(Cl)c5)c4)cc3c2cc1OC |  | 41 nM |  | 
8 | COc1cc2ncc3c(N)nc(-c4cncc(OC[C@H](N)CC(C)C)c4)cc3c2cc1OC | 1390 nM | 385 nM | 443 nM | 18 nM
9 | COc1cc2ncc3c(N)nc(-c4cncc(OCCN)c4)cc3c2cc1OC | 402 nM | 66 nM | 80 nM | 
10 | COc1cc2ncc3c(N)nc(-c4cncc(OC[C@@H](C)N)c4)cc3c2cc1OC |  | 86 nM |  | 3 nM

Further lines, results first:

Row | IC50 [1] | IC50 [2] | IC50 [3] | IC50 [4] | SMILES
11 | 905 nM | 113 nM | 219 nM | 14 nM | COc1cc2ncc3c(N)nc(-c4cncc(OC[C@@H](N)CC(C)C)c4)cc3c2cc1OC
12 | 78 nM | 18 nM |  |  | COc1cc2ncc3c(N)nc(-c4cncc(OC[C@@H](N)Cc5cccc(Cl)c5)c4)cc3c2cc1OC
13 | 793 nM | 79 nM |  |  | COc1cc2ncc3c(N)nc(-c4cncc(OC[C@@H](N)Cc5ccccc5Cl)c4)cc3c2cc1OC
14 | 1750 nM | 138 nM | 343 nM | 9 nM | COc1cc2ncc3c(N)nc(-c4cncc(OC[C@@H](N)Cc5ccncc5)c4)cc3c2cc1OC
15 | 251 nM | 36 nM |  |  | COc1cc2ncc3c(N)nc(-c4cncc(OC[C@H](N)Cc5ccc(F)cc5)c4)cc3c2cc1OC
16 | 318 nM | 45 nM | 72 nM | 3 nM | CC[C@@H](N)COc1cncc(-c2cc3c(cnc4cc(OC)c(OC)cc43)c(N)n2)c1
17 | 261 nM | 77 nM | 107 nM |  | COc1cc2ncc3c(N)nc(-c4cncc(OC[C@@H](N)Cc5ccccc5)c4)cc3c2cc1OC
18 | 209 nM | 68 nM | 182 nM |  | COc1cc2ncc3c(N)nc(-c4cncc(OC[C@@H](N)Cc5cccc(C(F)(F)F)c5)c4)cc3c2cc1OC
19 | 1320 nM | 120 nM |  |  | COc1cc2ncc3c(N)nc(-c4cncc(OC[C@H](N)Cc5c[nH]c6ccccc56)c4)cc3c2cc1OC
